Bioassay records deposited in PubChem by SRMLSC.
This is one part of a sample in which hits are shown more often than they occur.
Yeast life ext: yeast lifespan extension; hit rate 0.68% among 130,000; AID 775; inhibition of the nicotinamide effect, % at 10 µM; S. cerevisiae growth with nicotinamide, OD615; deaD strain in restrictive glucose medium;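 active = inhibition above a set limit, placed 3 SD over the median of all compounds, cut at about 26% in these data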;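 also: 0% = nicotinamide-treated wells and 100% = cells grown without nicotinamide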
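Buffer or medium: CSMM-D glucose medium, restrictive; test system: modified budding yeast, DeaD strain; compound: single dose 10 µM compound, 0.25% DMSO; schedule: culture preincubation 4 h, compound exposure 48 h, both 30 °C; detection: optical density (absorbance) at 615 nm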
Yeast growth inh: chemicals that inhibit yeast BB579 growth in restrictive medium (lifespan-shortening candidates); AID 804; S. cerevisiae BB579 growth, OD615, 48 h; hit rate 0.51% among 140,000; inhibition, % at 10 µM;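 active = inhibition above a set limit, 3 SD over the mean compound inhibition, cut at about 44% in these data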
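Detection: OD615 turbidity measurement; Material: Saccharomyces cerevisiae DeaD strain BB579, replicative lifespan model yeast; Timing: 48 h exposure, 30 °C; Doses: single 10 µM dose; Medium: CSMM-D restrictive synthetic medium containing dextrose (glucose); Controls: amphotericin B at 10 µg/mL as positive control.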
PostGolgi ctrl: inhibits growth of the yeast control strain; efflux-deficient yeast background strain, growth absorbance A615, 16 h; hit rate 5% among 98,000; inhibition, % at 10 µM
PostGolgi yeast: growth inhibition of a yeast mutant, post-Golgi transport screen | post-Golgi transport phenotypic cell assay | inhibition, % at 10 µM | hit rate 0.9% among 98,000 | AID 739;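 also: yeast cells grown in 1536-well plates; yeast grown about 18 h at 30C before absorbance read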
* hit, by the source's call; . = not tested or not shown. Rule as the data show it, unless noted: active = inhibition above about 30%; inactive = the rest.

SMILES | Yeast life ext | Yeast growth inh | PostGolgi ctrl | PostGolgi yeast
CS(=O)(=O)N(Cc1ccccc1)c1ccc(C(=O)N2CCc3ccccc3C2)cc1 | -21 | 1 | 0 | 15
CCCC/C(O)=C1\C(=O)CC(C)(C)CC1=Nc1ccccc1OC | -6 | -6 | 31* | 9
O=c1c2[nH]c3ccc(Br)cc3c2ncn1CCCn1ccnc1 | -19 | -30 | 23 | 33*
CC(Sc1nnc(-c2cccnc2)n1-c1ccccc1F)C(=O)N1CCCc2ccccc21 (centres undefined) | 2 | -35 | . | .
S=C(Nc1ccc(Oc2ccccc2)cc1)NC1CCCCCC1 | -2 | 56* | . | .
COc1ccc(OC)c(/C=N/N(C)c2ccccc2)c1 | -18 | -77 | 32* | -1
O=C(Nc1ccc2c(c1)OCO2)C1CCCN(S(=O)(=O)Cc2ccccc2)C1 (centres undefined) | -2 | -103 | 42* | -4
CC(CNC(=O)C(C)(C)C)NC(=O)C(C)(C)C (centres undefined) | 2 | -22 | . | .
CC1CCCN(C(=O)CSc2cnc3ccccc3n2)C1 (centres undefined) | -12 | -41 | 15 | 3
Cc1ccc(-c2cn(S(=O)(=O)c3cccc4nsnc34)nc2N)cc1 | -1 | -40 | 23 | 48*
CCCCCn1c(SCCc2ccccc2)nc2c1c(=O)[nH]c(=O)n2C | -14 | -47 | 19 | -6
CC1(C)CC(=O)C2=C(C1)N(c1ccccc1)C(=O)CC2c1ccsc1 (centres undefined) | 0 | 8 | 9 | -3
CCOC(=O)C1CCN(c2ncnc3c2[nH]c2cccc(OC)c23)CC1 | -9 | -31 | 13 | -1
CCOC(=O)c1sc2ncnc(N3CCN(C(=O)OCC)CC3)c2c1C | -12 | 0 | 36* | 3
O=C(C1CCN(C2CC(=O)N(Cc3ccccc3)C2=O)CC1)N1CCCCCC1 (centres undefined) | -22 | -32 | 3 | 32*
Cc1ccnc(N2C(=O)c3cccc4c([N+](=O)[O-])ccc(c34)C2=O)c1 | 42 | -10 | 53* | 105*
Cc1cc(C)n2[nH]c(=O)c(N=Nc3ccccc3)c2n1 | -6 | -8 | 3 | 0
O=C(/C=C/c1ccccc1[N+](=O)[O-])Nc1cccnc1 | 0 | -17 | . | .
CCn1c(N2CCC(Cc3ccccc3)CC2)nc2c1c(=O)[nH]c(=O)n2C | -10 | -5 | 37* | 2
CS(=O)(=O)Nc1ccc(C(=O)N2CCN(c3ccccc3)CC2)cc1 | 6 | -16 | 0 | 2
CCCC(=O)Nc1ccccc1Sc1ncnc2scc(-c3ccccc3)c12 | 44* | -28 | . | .
CCCCOc1ncnc2c1[nH]c1ccc(OC)cc12 | -19 | -32 | 13 | 1
CC(NC(=O)c1ccc(CS(=O)(=O)c2cccc(C(F)(F)F)c2)o1)c1ccc2c(c1)OCCO2 (centres undefined) | -5 | -19 | 14 | 37*
CCN(CC)CCOC(=O)C1(c2ccc(OC)c(OC)c2)CCCC1 | -3 | -74 | 50* | -1
CCOc1cc(-c2c(C#N)c(N)nc3c2CCCC3C)ccc1O (centres undefined) | -3 | -82 | 38* | 11
SMILES | Yeast life ext | Yeast growth inh | PostGolgi ctrl | PostGolgi yeast
O=C(Nc1ccc2c(c1)OCCO2)C1CCCN(S(=O)(=O)c2cnc[nH]2)C1 (centres undefined) | -2 | -82 | 7 | -8
Oc1ccc(C(=S)N2CCCCCC2)cc1 | -2 | -46 | 30* | -20
COc1ccc(CCCC(=O)Nc2ccc(F)cc2)cc1 | -8 | -13 | . | .
Nc1nnc(CC(=O)N/N=C/c2ccc(-c3ccccc3Cl)o2)s1 | -6 | -29 | . | .
C/C(=N\OC(=O)NC(C)C)c1sc(-c2ccc(Cl)cc2)nc1C | -11 | -8 | 36* | -2
Cc1[nH]nc(-c2ccc(OCc3cnn(-c4ccccc4)c3)c(C)c2O)c1Oc1ccccc1 | -13 | -3 | 8 | -6
Cc1cc(C)n2c(-c3ccccc3Cl)nnc2n1 | -2 | -14 | . | .
Cc1cc(C(=O)COC(=O)c2ccc[nH]c2=O)c(C)n1C1CC1 | 29* | -6 | . | .
COc1cc(-c2cn(S(=O)(=O)c3cccc4nsnc34)nc2N)cc(OC)c1OC | -17 | -25 | 7 | 4
COC(=O)CCS(=O)(=O)c1nc(-c2ccccc2)cc(C(F)(F)F)n1 | 77* | -8 | 57* | 0
CCOC(=O)c1nnn(-c2nonc2N)c1CSc1ccccc1 | 12 | -73 | 11 | -6
CCC(=NCCc1c(C)[nH]c2ccc(C)cc12)C1=C(O)CC(c2ccccc2)CC1=O (centres undefined) | 50* | -12 | . | .
COc1cc(C(C)=O)ccc1COc1ccc(C(=O)OC(C)C(=O)NC(N)=O)cc1OC (centres undefined) | 0 | 5 | . | .
CCn1nnnc1SCC(=O)N1CCCc2ccccc21 | . | -37 | . | .
COc1cc(C2C(C#N)=C(N)Oc3c2c(-c2ccccc2)nn3-c2ccccc2)cc(OC)c1OC (centres undefined) | -2 | -52 | . | .
Cc1ccc(S(=O)(=O)N[C@H](C(=O)OCn2nnc3ccccc3c2=O)C(C)C)cc1 | 3 | -40 | 35* | 3
O=C(Nc1ccc2c(c1)OCCO2)NC1(C(F)(F)F)Oc2ccccc2O1 | 30* | -49 | 34* | 5
CC(SCC(=O)NC(C)C1CC2CCC1C2)C(=O)O (centres undefined) | -3 | 10 | . | .
COc1ccccc1N1CCN(CC(=O)Nc2sccc2C#N)CC1 | -4 | -19 | . | .
CCCCn1c(=O)c2ccccc2c2ccccc2c1=O | -16 | -29 | 21 | -6
COC(=O)C1=C(N)Oc2cc(C)n(CCN3CCOCC3)c(=O)c2C1c1cccnc1 (centres undefined) | -2 | -21 | 1 | -8
O=c1cc(-c2ccccc2)[nH]n1-c1nc2ccccc2[nH]1 | -26 | 97* | 4 | -5
CCn1c(O)c(/C=N/N=C/c2ccccc2)c2ccc(C3=NNC(=O)CC3)cc21 | -11 | -58 | 48* | 3
CCOC(=O)C(=O)NNc1ccc(C)cc1 | -1 | -13 | . | .
CCn1c(CSc2nc3ccccc3s2)n[nH]c1=S | -3 | -32 | 15 | -7
SMILES | Yeast life ext | Yeast growth inh | PostGolgi ctrl | PostGolgi yeast
COC(=O)c1c(O)cc(C(C)(C)C)n(-c2ccc(F)cc2)c1=O | -1 | -6 | . | .
C/C(=N\NC(=O)CSCc1ccc(Cl)cc1)c1ccc2c(c1)OCCO2 | -12 | -20 | 31* | 3
CCN1C(=O)CC(N2CCC(C(=O)OC)CC2)C1=O (centres undefined) | 12 | -36 | 32* | 4
Cc1cc(NC(=O)C2CC2)ncc1NC(=O)C12CC3CC(CC(C3)C1)C2 | 29* | -31 | 14 | -3
CCOc1ccc2nc(-c3ccc(OC)c(OC)c3)cc(C(=O)O)c2c1 | 51* | -12 | 4 | -1
COC(=O)C1=C(C(=O)OC)C(c2ccccc2O)c2sc(=O)[nH]c2S1 (centres undefined) | 45* | -44 | . | .
CCOc1cc(/C=N/Nc2nc(-c3cccc(S(=O)(=O)N4CCCC4)c3)cs2)ccc1O | -3 | -27 | . | .
